In the library only some 2.1% were active in any assay of this set; here they are far more common.
MLL AF4-AF9 inh – blocks AF4 peptide binding to human AF9. AlphaScreen, biotin-AF4 peptide binding to FLAG-AF9. inhibition, % at 10 µM. 350,000 tested, 0.47% active;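 active means every replicate reaching a set inhibition limit, whatever the replicate mean, cut at about 25% in these data; inconclusive means mean inhibition reaches that limit but some replicates miss it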;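 further: 0% = plate neutral control median and 100% = total signal loss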
Target sequence (P42568 whole entry, looked up): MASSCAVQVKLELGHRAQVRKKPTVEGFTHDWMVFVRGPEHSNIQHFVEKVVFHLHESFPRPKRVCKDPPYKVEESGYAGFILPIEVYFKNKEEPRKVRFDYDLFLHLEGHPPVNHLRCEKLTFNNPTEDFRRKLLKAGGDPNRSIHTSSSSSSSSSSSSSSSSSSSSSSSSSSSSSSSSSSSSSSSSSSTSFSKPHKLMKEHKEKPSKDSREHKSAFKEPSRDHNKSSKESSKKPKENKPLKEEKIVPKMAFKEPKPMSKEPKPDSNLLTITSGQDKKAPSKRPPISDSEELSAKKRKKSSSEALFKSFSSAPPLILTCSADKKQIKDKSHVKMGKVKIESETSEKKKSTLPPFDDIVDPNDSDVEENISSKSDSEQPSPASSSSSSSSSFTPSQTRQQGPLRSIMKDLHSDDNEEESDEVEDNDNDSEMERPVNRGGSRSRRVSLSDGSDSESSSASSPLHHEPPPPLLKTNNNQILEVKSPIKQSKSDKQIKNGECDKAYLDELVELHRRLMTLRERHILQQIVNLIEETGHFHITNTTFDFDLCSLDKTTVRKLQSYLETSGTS
PAX8 inh HTS – PAX8 transcriptional activity inhibition; RMG-I TPO-luciferase reporter, SteadyGlo, 24 h; inhibition, % at 12.6 µM; 360,000 tested, 1.2% active;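 active means mean replicate inhibition at least 60% with every replicate also reaching 60%; inconclusive means only one of the two criteria is met; inactive means mean below 60% and not all replicates reaching 60%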;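 further: luciferase light reporting Pax8 driven TPO promoter activity; plate controls were median of neutral control wells for no effect and mitoxantrone controls for full effect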
XiGFP reactiv – activators of X-chromosome reactivation in mouse fibroblasts; XiGFP mouse fibroblasts, % GFP-positive cells imaging, 3 d; cells co-treated with 5-aza-dC sensitizer; scaled so ellipticine positive control = 100%; activation, % at 7.58 µM; 360,000 tested, 0.055% active;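 active means mean normalized replicate activation at least 10% and every replicate at or above 10%; inconclusive means only one of the two criteria met; inactive means mean below 10% and not all replicates reach 10%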;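 further: 0% = median of on-plate neutral control wells and 100% = ellipticine 6 µM median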
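Assay system – SV40-immortalized XiGFP fibroblast cells, line 68-5-11 · Buffer or medium – DMEM supplemented with 5-aza-dC as sensitizing agent · Dosing – one concentration, pinned · Benchmarks – positive control ellipticine, 6 µM final · Times – 3 days compound exposure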
GSIS activator – primary screen for activators of insulin secretion dependent on glucose, INS-1E cells, GLuc reporter luminescence. activation, % at 16.6 µM. INS-1E GLuc reporter insulin secretion, 2-3 h. 370,000 tested, 0.61% active;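 active means lowest replicate activation of at least 40%, so every replicate reaches that level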;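 further: 0% = median of neutral control wells and 100% = median of IBMX positive control wells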
EWS-Fli block – blocks EWS/Fli oncoprotein-driven transcription; A673 NR0B1-luciferase reporter, viability-normalised; inhibition, % at 12.6 µM; 350,000 tested, 0.67% active;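 active means mean inhibition of at least 50% after viability correction, with every replicate also passing that limit; inconclusive means mean reaches 50% but only one of two replicates passes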;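 further: firefly luciferase signal divided by Alamar Blue viability fluorescence both relative to DMSO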
PGC1a acetyl inh – PGC1a acetylation modulation, inhibitor mode | U2OS PGC1a acetylation, AlphaScreen anti-acetyl-lysine; with virally co-expressed GCN5 acetyltransferase | inhibition, % at 15.6 µM | 350,000 tested, 0.17% active;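 active means every replicate shows inhibition of at least 40%; inconclusive means mean inhibition at least 40% but some replicate below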;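 further: 0% = neutral control wells and 100% = positive control wells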
An asterisk follows results filed as active; ? = inconclusive; . = no result shown.

SMILES | MLL AF4-AF9 inh | PAX8 inh HTS | XiGFP reactiv | GSIS activator | EWS-Fli block | PGC1a acetyl inh
O=C(C[C@H]1C[C@H]2c3cc(NC(=O)CC4CC4)ccc3O[C@H]2[C@@H](CO)O1)NCCc1ccccc1 | 0.4 | 7.7 | 0.0 | -9.0 | 15.6 | 7.5
COc1ccc(C2=Nn3c(nnc3-c3ccccc3C(F)(F)F)SC2)cc1OC1CCOC1 (centres undefined) | -7.9 | 23.2 | -0.3 | 74.9* | 32.2 | .
COc1ccc([Si](C)(C)[C@@H]2[C@@H](CCO)O[C@]3(C(=O)N(Cc4cccc(NC(C)=O)c4)c4ccccc43)[C@H]2C)cc1 | 2.2 | 103.5* | . | . | 20.9 | -10.6
Cc1cccc(NC2=C/C(=N/S(=O)(=O)c3cccs3)c3ccccc3C2=O)c1 | . | -2.3 | -0.1 | -26.4 | . | .
COC(=O)c1cnc(Oc2ccc(NC(=O)NC(=O)c3c(F)cccc3Cl)cc2)cc1C(F)(F)F | -1.9 | 31.3 | 0.3 | 6.1 | 51.1* | -3.9
C[C@H](CO)N1C[C@H](C)[C@H](CN(C)S(=O)(=O)c2cccs2)Oc2c(NC(=O)Nc3ccc(F)cc3)cccc2C1=O | 1.0 | 67.7* | 0.5 | -9.7 | -14.8 | 5.1
C[C@H]1CCCCO[C@H](CN(C)C(=O)Nc2cccc3ccccc23)[C@@H](C)CN([C@@H](C)CO)C(=O)c2cc(NC(=O)NC3CCCCC3)ccc2O1 | 3.3 | 67.0* | 0.2 | 20.3 | 17.4 | -1.6
C[C@H]1CN([C@@H](C)CO)C(=O)Cc2cc(NC(=O)Cc3cn(C)c4ccccc34)ccc2O[C@@H]1CN(C)C(=O)Nc1ccccc1 | -4.6 | -5.6 | 0.5 | 0.3 | 0.2 | 3.7
CC(C)CC#Cc1ccc2c(c1)O[C@H](CN(C)S(=O)(=O)c1ccc(F)cc1)[C@H](C)CN([C@@H](C)CO)S2(=O)=O | 0.1 | 98.0* | -0.7 | 5.4 | 29.4 | 6.2
CN(N=Nc1nc[nH]c1C(N)=O)C1CCCCC1 | -7.4 | 99.9* | -0.1 | 21.2 | -10.5 | -0.3
CCCC#Cc1ccc([C@H]2[C@@H](CO)N(C(C)=O)[C@@H]2CNC(=O)C2CCCC2)cc1 | -4.5 | . | 0.4 | -23.8 | 10.8 | .
C[C@H]1CCCCO[C@H](CN(C)C(=O)Nc2ccc(C(F)(F)F)cc2)[C@@H](C)CN([C@@H](C)CO)C(=O)c2cc(NS(=O)(=O)c3ccc(Cl)cc3)ccc2O1 | -1.1 | 90.7* | 0.2 | 7.8 | 12.6 | 10.6
O=C1C(Nc2ccc(O)cc2)=C/C(=N/S(=O)(=O)c2cccs2)c2ccccc21 | 63.4* | 100.6* | 0.0 | -1.9 | 24.7 | .
C[C@@H]1CN([C@@H](C)CO)C(=O)Cc2cc(NC(=O)CCN3CCOCC3)ccc2O[C@H]1CN(C)CC1CC1 | 0.1 | 3.5 | -1.3 | -1.7 | -7.3 | -1.1
Cc1ccc(S(=O)(=O)C2CS(=O)(=O)CC2O)cc1 (centres undefined) | . | . | . | . | . | 6.2
O=C(C[C@H]1C=C[C@H](NC(=O)Nc2cc(F)ccc2F)[C@H](CO)O1)NCc1ccccn1 | -2.6 | -23.5 | 0.1 | 12.4 | -0.5 | -5.3
Cc1ccc(-c2[nH]c3ccccc3c2SCCNC(=O)c2ccc(S(=O)(=O)N3CCOCC3)cc2)cc1 | 2.5 | 61.6* | 0.1 | . | 33.2 | .
Cc1cccc(Nc2nc(N)c([N+](=O)[O-])c(N3CC(C)CC(C)C3)n2)c1 (centres undefined) | 23.9 | 71.4* | 0.0 | 15.6 | 27.7 | .
O=C(CN1CCOCC1)N[C@H]1CC[C@@H](CCNC(=O)C2CCC2)O[C@@H]1CO | -0.9 | -2.0 | -1.0 | -1.6 | 5.2 | -6.6
Cn1cnc([N+](=O)[O-])c1Sc1nc(N)nc2c1ncn2C1CC(O)C(CO)O1 (centres undefined) | 2.5 | 74.1* | -0.1 | -1.7 | 32.6 | 5.3
O=C(CN1CCOCC1)N1CCCCN2[C@H](CO)[C@H](c3ccc(C#Cc4ccccc4)cc3)[C@@H]2C1 | -0.7 | -3.6 | 0.2 | 7.8 | -32.8 | -6.8
O=[N+]([O-])c1cccc(-c2nnc3ccc4ccccc4n23)c1 | . | -8.4 | 0.1 | 55.1* | . | 0.7
O=C(C[C@@H]1CC[C@H]2[C@@H](COC[C@@H](O)CN2S(=O)(=O)c2ccc(F)cc2)O1)NCc1ccc(Cl)c(Cl)c1 | 2.4 | 51.6 | 0.1 | -10.5 | -0.3 | 0.2
C#CCOCCOCCOCCNc1nc(N2CCN(C(=O)[C@H](CCCCN)n3cc(CN)nn3)CC2)nc(N2CCN(C(=O)[C@H](CCCCN)n3cc(CN)nn3)CC2)n1 | 56.7* | -1.3 | -0.1 | 4.6 | 0.4 | 10.8
COc1ccccc1-n1cc([C@@H]2C[C@H]3CN(c4ccccc4)C(=O)[C@]34CCCN24)cn1 | 2.0 | 97.8* | 0.3 | -23.8 | -13.5 | 7.6
SMILES | MLL AF4-AF9 inh | PAX8 inh HTS | XiGFP reactiv | GSIS activator | EWS-Fli block | PGC1a acetyl inh
COc1ccc(NC(=O)N2CCCCN3[C@H](CO)[C@H](c4ccc(C5=CCCC5)cc4)[C@H]3C2)cc1 | 15.1 | 42.9 | . | . | 18.4 | -45.7
Cc1ccc(C)c2c1CCC(=Cc1ccccc1[N+](=O)[O-])C2=O | 2.7 | 12.9 | 0.0 | 15.5 | 4.2 | .
CCCCCOc1ccc(Br)cc1/C(C)=N/NC1=NCCN1 | . | 81.2* | . | . | . | 7.3
Nc1nnc(SCC(=O)NCCOc2ccccc2)s1 | . | . | . | -3.1 | . | -8.5
C[C@@H]1CN([C@@H](C)CO)C(=O)c2cccc(NC(=O)c3ccncc3)c2O[C@@H]1CN(C)S(=O)(=O)c1cccs1 | -2.6 | 98.3* | 0.1 | 16.1 | 3.5 | -0.9
COc1ccc(-c2cn(CC[C@@H]3CC[C@@H](NC(=O)Cc4ccccn4)[C@@H](CO)O3)nn2)cc1 | 0.9 | 62.1* | -0.4 | -1.2 | -7.9 | -6.9
C/C(Cl)=C\Cn1c(O)c(N=NC(N)=S)c2ccccc21 | 2.0 | 2.8 | 0.4 | 24.7 | 57.5* | -2.0
CCS(=O)(=O)NCC[C@@H]1CC[C@@H](NC(=O)C2CC2)[C@@H](CO)O1 | -4.5 | -25.9 | 0.3 | -0.9 | 0.9 | 5.6
C[C@@H]1CC=CC[C@H](c2ccccc2)NC(=O)[C@@H](Cc2ccccc2)N(C)C(=O)c2ccccc2O1 (mixture of isomers) | . | . | 0.0 | -35.7 | . | .
COc1ccc(-c2cc(C)no2)cc1S(=O)(=O)N(C)c1cccc(C)c1 | 1.6 | 6.6 | 0.0 | 11.5 | . | -29.0
C[C@@H]1CCCCO[C@@H](CN(C)Cc2ccc(Cl)c(Cl)c2)[C@H](C)CN([C@H](C)CO)C(=O)c2cc(N(C)C)ccc2O1 | 60.7* | 17.5 | 2.4 | -23.2 | . | 18.5
C[C@@H]1CN([C@@H](C)CO)C(=O)c2cc(NC(=O)Cc3ccccc3)ccc2O[C@@H](C)CCCCO[C@H]1CN(C)Cc1ccc(C(F)(F)F)cc1 | . | 76.4* | 0.0 | -18.2 | 15.8 | 15.3
C#CCOCCOCCOCCNc1nc(N2CCOCC2)nc(N2CCN(C(=O)[C@H](CCCCN)n3cc(CCC(=O)O)nn3)CC2)n1 | -0.5 | 1.4 | 0.1 | . | -3.0 | -7.3
COc1ccc2nc(C)cc(SCC(=O)Nc3c(C)cccc3C)c2c1 | -8.0 | -13.1 | 0.0 | 2.8 | 74.4* | .
CC(=O)Nc1ccc(NC(=O)C2(C)Cc3c(-c4cccc(NC(C)=O)c4)ccnc3O2)cc1 (centres undefined) | 2.1 | 17.6 | 0.2 | -4.9 | -2.4 | .
CNC[C@H]1Oc2ccc(NS(C)(=O)=O)cc2CC(=O)N(C)C[C@H]1C | . | . | 0.2 | 12.0 | . | .
C[C@@H]1CCCCO[C@H](CN(C)Cc2ccc(C(F)(F)F)cc2)[C@@H](C)CN([C@@H](C)CO)C(=O)c2cc(NS(=O)(=O)c3cccs3)ccc2O1 | -5.0 | 89.2* | -0.2 | -17.7 | 9.6 | 6.0
O=C(/C=C/c1cccc(Cl)c1)c1ccc([N+](=O)[O-])o1 | 1.0 | 102.9* | 3.7 | -25.1 | 76.7* | .
COc1ccc(CN2C(=O)c3ccccc3C2C(=O)NCC2CCCO2)c(OC)c1 (centres undefined) | . | . | . | -5.6 | . | 3.7

Compound activity: PubChem, Broad Institute
